Tests used:
[1] = biological target: 11-beta-hydroxysteroid dehydrogenase 1 (Mus musculus, UniProt P50172); experiment: Inhibition of mouse HSD1 assessed as interconversion of cortisone to cortisol
Procedure, shortened: (§1)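 Enzyme inhibition measured as blocking the interconversion between cortisone and cortisol by mouse HSD1 (reported as Ki) or mouse HSD2 (reported as IC50); values are means of at least two experiments.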

[2] = biological target: T1, 11-beta-hydroxysteroid dehydrogenase type 2 (Mus musculus, UniProt P51661); experiment: Inhibition of mouse HSD2 assessed as interconversion of cortisone to cortisol; procedure, shortened: as §1
T1 sequence (P51661 whole entry): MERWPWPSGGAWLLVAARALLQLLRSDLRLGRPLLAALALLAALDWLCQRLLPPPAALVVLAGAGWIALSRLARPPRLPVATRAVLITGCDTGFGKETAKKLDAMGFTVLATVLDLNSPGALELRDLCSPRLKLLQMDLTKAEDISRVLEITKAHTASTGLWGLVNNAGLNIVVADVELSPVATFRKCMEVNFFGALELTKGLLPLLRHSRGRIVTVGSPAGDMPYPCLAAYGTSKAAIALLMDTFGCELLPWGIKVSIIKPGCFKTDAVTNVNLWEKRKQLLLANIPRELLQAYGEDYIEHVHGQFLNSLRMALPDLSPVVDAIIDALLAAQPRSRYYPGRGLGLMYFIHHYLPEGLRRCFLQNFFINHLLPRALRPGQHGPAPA

[3] = Metabolic stability in mouse liver microsomes assessed as compound remaining after 30 mins; assay type: ADME, Microsome; conditions: read-out: Stability
Procedure, shortened: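 Test compound incubated with mouse liver microsomes for 30 min; percent of parent compound remaining afterward reported.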

[4] = Half life in mouse at 10 mg/kg, iv; assay type: ADME, organism-based; set-up: dose 10 mg/kg, route intravenous; conditions: in vivo
[5] = Volume of distribution at steady state in mouse at 10 mg/kg; assay type: ADME, organism-based; set-up: dose 10 mg/kg; conditions: in vivo, read-out: Vdss
[6] = Volume of distribution at terminal phase in mouse at 10 mg/kg; assay type: ADME, organism-based; set-up: dose 10 mg/kg; conditions: in vivo, read-out: Vbeta
[7] = Plasma clearance in mouse at 10 mg/kg, iv; assay type: ADME, organism-based; set-up: dose 10 mg/kg, route intravenous
[8] = AUC in mouse at 10 mg/kg, po; assay type: ADME, organism-based; set-up: dose 10 mg/kg, route oral; conditions: plasma
[9] = Oral bioavailability in mouse at 10 mg/kg; assay type: ADME, organism-based; conditions: in vivo
[10] = Half life in monkey at 2.5 mg/kg, iv; assay type: ADME, organism-based, Macaca mulatta; set-up: dose 2.5 mg/kg, route intravenous; conditions: rhesus monkey, in vivo
[11] = Volume of distribution at steady state in monkey at 2.5 mg/kg; assay type: ADME, organism-based, Macaca mulatta; set-up: dose 2.5 mg/kg; conditions: rhesus monkey, in vivo, read-out: Vdss
[12] = Volume of distribution at terminal phase in monkey at 2.5 mg/kg; assay type: ADME, organism-based, Macaca mulatta; set-up: dose 2.5 mg/kg; conditions: rhesus monkey, in vivo, read-out: Vbeta
[13] = Plasma clearance in monkey at 2.5 mg/kg, iv; assay type: ADME, organism-based, Macaca mulatta; set-up: dose 2.5 mg/kg, route intravenous; conditions: rhesus monkey
[14] = AUC in monkey at 2.5 mg/kg, po; assay type: ADME, organism-based, Macaca mulatta; set-up: dose 2.5 mg/kg, route oral; conditions: rhesus monkey, plasma
[15] = Oral bioavailability in monkey at 2.5 mg/kg; assay type: ADME, organism-based, Macaca mulatta; conditions: rhesus monkey, in vivo
[16] = Metabolic stability in mouse liver microsomes assessed as intrinsic clearance; assay type: ADME, Microsome
Procedure, shortened: (§2)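 Intrinsic clearance (L/h/kg) determined from incubations with liver microsomes (mouse, monkey, human) or hepatocytes (mouse, monkey); values are means of three experiments.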

[17] = Metabolic stability in mouse hepatocytes assessed as intrinsic clearance; assay type: ADME, cell-based, Liver, Hepatocyte; procedure, shortened: as §2
[18] = Metabolic stability in monkey liver microsomes assessed as intrinsic clearance; assay type: ADME, Macaca mulatta, Microsome; conditions: rhesus monkey; procedure, shortened: as §2
[19] = Metabolic stability in monkey hepatocytes assessed as intrinsic clearance; assay type: ADME, cell-based, Macaca mulatta, Liver, Hepatocyte; conditions: rhesus monkey; procedure, shortened: as §2
[20] = Metabolic stability in human liver microsomes assessed as intrinsic clearance; assay type: ADME, Microsome; procedure, shortened: as §2
Mus musculus [21] = experiment: Ex vivo inhibition of liver 11-beta-HSD1 in DIO mouse at 30 mg/kg, po after 1 hr; assay type: functional
Procedure, shortened: (§3)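 DIO mice dosed orally at 30 mpk; animals killed 1, 7 and 16 h after the dose and liver, fat and brain taken. Ex vivo 11-β-HSD1 activity (cortisol levels) in tissue was measured and percent inhibition expressed relative to vehicle-dosed animals; means from two animals per point.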

Mus musculus [22] = experiment: Ex vivo inhibition of liver 11-beta-HSD1 in DIO mouse at 30 mg/kg, po after 7 hrs; assay type: functional; procedure, shortened: as §3
Mus musculus [23] = experiment: Ex vivo inhibition of liver 11-beta-HSD1 in DIO mouse at 30 mg/kg, po after 16 hrs; assay type: functional; procedure, shortened: as §3
Mus musculus [24] = experiment: Ex vivo inhibition of fat 11-beta-HSD1 in DIO mouse at 30 mg/kg, po after 1 hr; assay type: functional; procedure, shortened: as §3
Mus musculus [25] = experiment: Ex vivo inhibition of fat 11-beta-HSD1 in DIO mouse at 30 mg/kg, po after 7 hrs; assay type: functional; procedure, shortened: as §3
Mus musculus [26] = experiment: Ex vivo inhibition of fat 11-beta-HSD1 in DIO mouse at 30 mg/kg, po after 16 hrs; assay type: functional; procedure, shortened: as §3
Mus musculus [27] = experiment: Ex vivo inhibition of brain 11-beta-HSD1 in DIO mouse at 30 mg/kg, po after 1 hr; assay type: functional; procedure, shortened: as §3
Mus musculus [28] = experiment: Ex vivo inhibition of brain 11-beta-HSD1 in DIO mouse at 30 mg/kg, po after 7 hrs; assay type: functional; procedure, shortened: as §3
Mus musculus [29] = experiment: Ex vivo inhibition of brain 11-beta-HSD1 in DIO mouse at 30 mg/kg, po after 16 hrs; assay type: functional; procedure, shortened: as §3
[30] = biological target: T2, 11-beta-hydroxysteroid dehydrogenase 1 (Homo sapiens, UniProt P28845); experiment: Inhibition of human HSD1 assessed as interconversion of cortisone to cortisol
[31] = biological target: T3, 11-beta-hydroxysteroid dehydrogenase type 2 (Homo sapiens, UniProt P80365); experiment: Inhibition of human HSD2 assessed as interconversion of cortisone to cortisol
T3 sequence (P80365 whole entry): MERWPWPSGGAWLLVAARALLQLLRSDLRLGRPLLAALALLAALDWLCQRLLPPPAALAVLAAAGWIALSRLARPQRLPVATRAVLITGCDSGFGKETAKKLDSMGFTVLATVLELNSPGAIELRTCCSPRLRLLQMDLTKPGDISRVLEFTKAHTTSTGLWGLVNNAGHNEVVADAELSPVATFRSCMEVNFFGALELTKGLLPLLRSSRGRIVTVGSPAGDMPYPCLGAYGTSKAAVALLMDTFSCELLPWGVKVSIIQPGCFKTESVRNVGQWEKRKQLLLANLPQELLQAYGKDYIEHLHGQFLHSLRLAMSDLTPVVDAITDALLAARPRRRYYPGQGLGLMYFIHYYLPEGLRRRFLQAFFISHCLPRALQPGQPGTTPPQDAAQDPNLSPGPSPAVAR

[32] = biological target: T2, 11-beta-hydroxysteroid dehydrogenase 1; experiment: Inhibition of human HSD1 expressed in HEK cells; assay type: cell-based, HEK293
[33] = Half life in mouse at 5 mg/kg, iv and 10 mg/kg, po; assay type: ADME, organism-based; conditions: in vivo
[34] = Volume of distribution at steady state in mouse at 5 mg/kg, iv and 10 mg/kg, po; assay type: ADME, organism-based; conditions: in vivo, read-out: Vdss
[35] = Volume of distribution at terminal phase in mouse at 5 mg/kg, iv and 10 mg/kg, po; assay type: ADME, organism-based; conditions: in vivo, read-out: Vbeta
[36] = Plasma clearance in mouse at 5 mg/kg, iv and 10 mg/kg, po; assay type: ADME, organism-based
[37] = AUC in mouse at 5 mg/kg, iv and 10 mg/kg, po; assay type: ADME, organism-based; conditions: plasma
[38] = Oral bioavailability in mouse at 5 mg/kg, iv and 10 mg/kg, po; assay type: ADME, organism-based; conditions: in vivo

T2 sequence (P28845 whole entry): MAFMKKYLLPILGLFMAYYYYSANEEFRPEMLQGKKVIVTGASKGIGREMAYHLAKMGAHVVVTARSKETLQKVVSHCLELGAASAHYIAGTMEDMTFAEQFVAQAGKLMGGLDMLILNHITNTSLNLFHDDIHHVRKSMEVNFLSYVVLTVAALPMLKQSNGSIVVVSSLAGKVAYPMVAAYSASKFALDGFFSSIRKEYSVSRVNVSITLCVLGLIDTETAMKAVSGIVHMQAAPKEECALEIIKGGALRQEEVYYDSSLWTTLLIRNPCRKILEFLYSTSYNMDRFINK
Chain of 11-beta-hydroxysteroid dehydrogenase 1 (Mus musculus, UniProt P50172) (P50172 whole entry): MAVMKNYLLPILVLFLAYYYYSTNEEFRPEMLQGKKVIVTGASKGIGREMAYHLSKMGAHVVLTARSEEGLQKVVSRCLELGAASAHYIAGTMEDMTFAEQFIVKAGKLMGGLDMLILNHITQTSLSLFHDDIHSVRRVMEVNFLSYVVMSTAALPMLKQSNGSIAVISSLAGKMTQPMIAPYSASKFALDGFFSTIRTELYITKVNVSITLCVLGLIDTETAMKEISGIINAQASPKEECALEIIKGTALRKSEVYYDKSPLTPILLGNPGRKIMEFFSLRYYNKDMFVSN

Work on `CC(C)(Oc1ccc(Cl)cc1)C(=O)N[C@H]1C2CC3CC1C[C@](S(C)(=O)=O)(C3)C2` yielded a Ki [1] of 8 nM, an IC50 [2] greater than 100000 nM and a remaining at 0.5 h [3] of 70%.
`CN(C)S(=O)(=O)[C@]12CC3CC(C1)[C@@H](NC(=O)C(C)(C)Oc1ccc(Cl)cc1)C(C3)C2` showed a Ki [1] of 21 nM, an IC50 [2] of 100000 nM and a remaining at 0.5 h [3] of less than 1%.
Work on `CC(C)(Oc1cccc(Cl)c1)C(=O)N[C@H]1C2CC3CC1C[C@](S(C)(=O)=O)(C3)C2` yielded a Ki [1] of 10 nM, an IC50 [2] greater than 100000 nM and a remaining at 0.5 h [3] of 7%.
In the case of `CC(C)(Oc1ccc(F)cc1Cl)C(=O)N[C@H]1C2CC3CC1C[C@](S(C)(=O)=O)(C3)C2`, the Ki [1] is reported as 4 nM, the IC50 [2] is reported as greater than 100000 nM and the remaining at 0.5 h [3] is reported as 57%. It also gave a half-life [4] of 1 h, a Vd [5] of 1.5 L/kg and a Vd [6] of 1.7 L/kg. For the same molecule, the clearance [7] was 18.3 mL/min/kg, the AUC [8] was 8900 ng·h/mL and the bioavailability [9] was 100%. The half-life [10] was 5.1 h, the Vd [11] was 2.7 L/kg and the Vd [12] was 3.1 L/kg. It also gave a clearance [13] of 6.67 mL/min/kg, an AUC [14] of 6810 ng·h/mL and a bioavailability [15] of 109%. The CLint scaled [16] was 100 mL/min/kg, the CLint scaled [17] was 3.33 mL/min/kg and the CLint scaled [18] was 25 mL/min/kg. For the same molecule, the CLint scaled [19] was 1.67 mL/min/kg, the CLint scaled [20] was 26.7 mL/min/kg and the inhibition in vivo at 30 mg/kg (Mus musculus [21]) was 95%. For the same molecule, the inhibition in vivo at 30 mg/kg (Mus musculus [22]) was 95%, the inhibition in vivo at 30 mg/kg (Mus musculus [23]) was 89% and the inhibition in vivo at 30 mg/kg (Mus musculus [24]) was 87%. The inhibition in vivo at 30 mg/kg (Mus musculus [25]) was 93%, the inhibition in vivo at 30 mg/kg (Mus musculus [26]) was 86% and the inhibition in vivo at 30 mg/kg (Mus musculus [27]) was 90%. The inhibition in vivo at 30 mg/kg (Mus musculus [28]) was 90% and the inhibition in vivo at 30 mg/kg (Mus musculus [29]) was 77%.
With `CCS(=O)(=O)[C@]12CC3CC(C1)[C@@H](NC(=O)C(C)(C)Oc1ccc(F)cc1Cl)C(C3)C2` the Ki [1] was 7 nM and the IC50 [2] was greater than 100000 nM.
In the case of `CC(C)(Oc1ccccc1Cl)C(=O)N[C@H]1C2CC3CC1C[C@](S(N)(=O)=O)(C3)C2`, the Ki [30] is reported as 4 nM, the IC50 [31] is reported as 5500 nM and the Ki [1] is reported as 2 nM. For the same molecule, the IC50 [2] was greater than 100000 nM, the IC50 [32] was 83 nM and the remaining at 0.5 h [3] was 36%.
Molecule `CC(C)(C(=O)N[C@H]1C2CC3CC1C[C@](S(N)(=O)=O)(C3)C2)c1ccccc1` has a Ki [30] of 8 nM, an IC50 [31] greater than 100000 nM and a Ki [1] of 210 nM. The IC50 [2] was greater than 100000 nM and the IC50 [32] was 420 nM.
In the case of `CC(C)(Oc1ccccc1Cl)C(=O)N[C@H]1C2CC3CC1C[C@](S(C)(=O)=O)(C3)C2`, the Ki [30] is reported as 5 nM, the IC50 [31] is reported as 5400 nM and the Ki [1] is reported as 2 nM. For the same molecule, the IC50 [2] was greater than 100000 nM and the IC50 [32] was 120 nM.
Work on `CC(C)(Oc1ccc(Cl)cc1)C(=O)N[C@H]1C2CC3CC1C[C@](S(N)(=O)=O)(C3)C2` yielded an IC50 [2] greater than 100000 nM, a remaining at 0.5 h [3] of 96% and a half-life [33] of 1.8 h. For the same molecule, the Vd [34] was 2.1 L/kg, the Vd [35] was 2.1 L/kg and the clearance [36] was 13.3 mL/min/kg. For the same molecule, the AUC [37] was 18300 ng·h/mL and the bioavailability [38] was 150%.
For `CC(C)(Oc1ccc(Cl)cc1F)C(=O)N[C@H]1C2CC3CC1C[C@](S(C)(=O)=O)(C3)C2`, the Ki [1] was 8 nM, the IC50 [2] was greater than 100000 nM and the remaining at 0.5 h [3] was 63%.
For `CC(=O)NS(=O)(=O)[C@]12CC3CC(C1)[C@@H](NC(=O)C(C)(C)Oc1ccc(Cl)cc1)C(C3)C2`, the Ki [30] was 170 nM and the Ki [1] was 110 nM.
